Laboratory results: ChEMBL document CHEMBL4138271, “Crystal Structures and Human Leukemia Cell Apoptosis Inducible Activities of Parthenolide Analogues Isolated from Piptocoma rufescens” (J Nat Prod, 2018)
pIC50: −log10 of the molar value. Active and inactive are the calls of the source. The calls are words filed in the database; no cut-off is given here.

Legend:
EOL1 [1] = test: Induction of apoptosis in human EOL-1 cells assessed as necrotic cells at 5 uM after 24 hrs by Annexin-V FITC/7-AAD staining based flow cytometric method (reference value: 0.032%); type: functional
MOLM-13 [2] = test: Induction of apoptosis in human MOLM13 cells assessed as necrotic cells at 1.3 uM after 24 hrs by Annexin-V FITC/7-AAD staining based flow cytometric method (reference value: 0%); type: functional
EOL1 [3] = test: Induction of apoptosis in human EOL-1 cells assessed as late apoptotic cells at 2.5 uM after 24 hrs by Annexin-V FITC/7-AAD staining based flow cytometric method (reference value: 0.535%); type: functional
EOL1 [4] = test: Induction of apoptosis in human EOL-1 cells assessed as caspase-3 activation at 10 uM after 72 hrs by immunoblotting analysis; type: functional, cell-based
Summary of the method: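 EOL-1 cells (RPMI 1640, 10% FBS, 37 °C, 5% CO2) exposed 72 h; compounds at 10 μM, PKC412 at 10 nM. Harvested, PBS-washed, lysed in hypertonic NP-40 buffer with protease/phosphatase inhibitors; SDS-PAGE, PVDF transfer, rabbit monoclonal cleaved caspase-3 (Asp175) antibody 12 h, secondary 1 h, chemiluminescent detection; β-actin loading control. Representative blots of three independent experiments.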

MOLM-13 [5] = test: Induction of apoptosis in human MOLM13 cells assessed as early apoptotic cells at 2.5 uM after 24 hrs by Annexin-V FITC/7-AAD staining based flow cytometric method (reference value: 11.8%); type: functional
HT-29 = test: Cytotoxicity against human HT-29 cells after 72 hrs by MTS assay; type: functional, cell-based; conditions: HT-29, 72 h
MOLM-13 [6] = test: Induction of apoptosis in human MOLM13 cells assessed as late apoptotic cells at 1.3 uM after 24 hrs by Annexin-V FITC/7-AAD staining based flow cytometric method (reference value: 1.43%); type: functional
MOLM-13 [7] = test: Induction of apoptosis in human MOLM13 cells assessed as necrotic cells at 2.5 uM after 24 hrs by Annexin-V FITC/7-AAD staining based flow cytometric method (reference value: 0%); type: functional
EOL1 [8] = test: Induction of apoptosis in human EOL-1 cells assessed as necrotic cells at 1.3 uM after 24 hrs by Annexin-V FITC/7-AAD staining based flow cytometric method (reference value: 0.032%); type: functional
EOL1 [9] = test: Induction of apoptosis in human EOL-1 cells assessed as live cells at 1.3 uM after 24 hrs by Annexin-V FITC/7-AAD staining based flow cytometric method (reference value: 97.5%); type: functional
MOLM-13 [10] = test: Induction of apoptosis in human MOLM13 cells assessed as late apoptotic cells at 5 uM after 24 hrs by Annexin-V FITC/7-AAD staining based flow cytometric method (reference value: 1.43%); type: functional
EOL1 [11] = test: Induction of apoptosis in human EOL-1 cells assessed as live cells at 2.5 uM after 24 hrs by Annexin-V FITC/7-AAD staining based flow cytometric method (reference value: 97.5%); type: functional
MOLM-13 [12] = test: Induction of apoptosis in human MOLM13 cells assessed as live cells at 5 uM after 24 hrs by Annexin-V FITC/7-AAD staining based flow cytometric method (reference value: 86.8%); type: functional
EOL1 [13] = test: Induction of apoptosis in human EOL-1 cells assessed as necrotic cells at 2.5 uM after 24 hrs by Annexin-V FITC/7-AAD staining based flow cytometric method (reference value: 0.032%); type: functional
MOLM-13 [14] = test: Induction of apoptosis in human MOLM13 cells assessed as early apoptotic cells at 5 uM after 24 hrs by Annexin-V FITC/7-AAD staining based flow cytometric method (reference value: 11.8%); type: functional
EOL1 [15] = test: Induction of apoptosis in human EOL-1 cells assessed as late apoptotic cells at 1.3 uM after 24 hrs by Annexin-V FITC/7-AAD staining based flow cytometric method (reference value: 0.535%); type: functional
EOL1 [16] = test: Induction of apoptosis in human EOL-1 cells assessed as early apoptotic cells at 5 uM after 24 hrs by Annexin-V FITC/7-AAD staining based flow cytometric method (reference value: 1.94%); type: functional
MOLM-13 [17] = test: Induction of apoptosis in human MOLM13 cells assessed as necrotic cells at 5 uM after 24 hrs by Annexin-V FITC/7-AAD staining based flow cytometric method (reference value: 0%); type: functional
EOL1 [18] = test: Induction of apoptosis in human EOL-1 cells assessed as early apoptotic cells at 1.3 uM after 24 hrs by Annexin-V FITC/7-AAD staining based flow cytometric method (reference value: 1.94%); type: functional
MOLM-13 [19] = test: Synergistic antileukemic activity against human MOLM13 cells assessed as concentration required for <= 75% cell survival after 72 hrs in presence of midostaurin by CellTiter 96 AQueous One solution cell proliferation assay; type: functional
EOL1 [20] = test: Induction of apoptosis in human EOL-1 cells assessed as early apoptotic cells at 2.5 uM after 24 hrs by Annexin-V FITC/7-AAD staining based flow cytometric method (reference value: 1.94%); type: functional
MOLM-13 [21] = test: Induction of apoptosis in human MOLM13 cells assessed as late apoptotic cells at 2.5 uM after 24 hrs by Annexin-V FITC/7-AAD staining based flow cytometric method (reference value: 1.43%); type: functional
EOL1 [22] = test: Synergistic antileukemic activity against human EOL-1 cells assessed as concentration required for <= 75% cell survival after 72 hrs in presence of midostaurin by CellTiter 96 AQueous One solution cell proliferation assay; type: functional
MOLM-13 [23] = test: Induction of apoptosis in human MOLM13 cells assessed as live cells at 1.3 uM after 24 hrs by Annexin-V FITC/7-AAD staining based flow cytometric method (reference value: 86.8%); type: functional
[24] = biological target: Transcription factor p65 (Homo sapiens) (UniProt Q04206); test: Inhibition of NFkappaB p65 in human MOLM13 cells at 10 uM after 72 hrs by immunoblotting method; type: cell-based
Sequence of Transcription factor p65 (Homo sapiens) (Q04206 whole entry): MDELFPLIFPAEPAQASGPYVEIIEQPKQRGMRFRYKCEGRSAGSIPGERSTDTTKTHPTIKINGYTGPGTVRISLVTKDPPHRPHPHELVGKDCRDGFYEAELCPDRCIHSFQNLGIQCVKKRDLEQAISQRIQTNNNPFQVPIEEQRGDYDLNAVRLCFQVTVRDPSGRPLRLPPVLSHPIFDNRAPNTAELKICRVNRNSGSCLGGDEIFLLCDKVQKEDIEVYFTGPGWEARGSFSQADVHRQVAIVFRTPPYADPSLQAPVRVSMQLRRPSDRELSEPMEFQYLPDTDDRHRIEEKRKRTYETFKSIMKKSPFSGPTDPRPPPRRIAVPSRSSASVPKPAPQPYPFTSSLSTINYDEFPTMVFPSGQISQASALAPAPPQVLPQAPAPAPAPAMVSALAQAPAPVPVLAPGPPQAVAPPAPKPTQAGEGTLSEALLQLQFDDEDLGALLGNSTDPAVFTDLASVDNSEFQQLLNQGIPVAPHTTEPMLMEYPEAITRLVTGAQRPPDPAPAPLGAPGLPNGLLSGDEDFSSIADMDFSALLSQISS
Summary of the method: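 MOLM-13 or EOL-1 cells treated 72 h at 10 μM. Cells washed in ice-cold PBS and lysed in hypertonic NP-40 buffer (10 mM HEPES pH 7.5, 0.5 M NaCl) with protease/phosphatase inhibitors. Protein measured by BCA; SDS-PAGE onto PVDF. Probed 12 h with rabbit monoclonal NF-κB-p65 antibody, goat β-actin as loading control, then chemiluminescence. Blots representative of three independent experiments.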

MOLM-13 [25] = test: Induction of apoptosis in human MOLM13 cells assessed as caspase-3 activation at 10 uM after 72 hrs by immunoblotting analysis; type: functional, cell-based
Summary of the method: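 MOLM-13 cells treated 72 h with test compounds at 10 μM or PKC412 at 10 nM. Cells washed in ice-cold PBS, lysed at 10^8 cells/mL in NP-40 hypertonic buffer (pH 7.5) with protease/phosphatase inhibitors, then run on SDS-PAGE and PVDF. Blots probed 12 h with rabbit monoclonal cleaved caspase-3 (Asp175), β-actin as loading control. Representative of three independent experiments.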

MOLM-13 [26] = test: Induction of apoptosis in human MOLM13 cells assessed as early apoptotic cells at 1.3 uM after 24 hrs by Annexin-V FITC/7-AAD staining based flow cytometric method (reference value: 11.8%); type: functional
EOL1 [27] = test: Induction of apoptosis in human EOL-1 cells assessed as live cells at 5 uM after 24 hrs by Annexin-V FITC/7-AAD staining based flow cytometric method (reference value: 97.5%); type: functional
MOLM-13 [28] = test: Cytotoxicity against human MOLM13 cells after 72 hrs by MTS assay; type: functional, cell-based; conditions: MOLM-13, 72 h
EOL1 [29] = test: Induction of apoptosis in human EOL-1 cells assessed as late apoptotic cells at 5 uM after 24 hrs by Annexin-V FITC/7-AAD staining based flow cytometric method (reference value: 0.535%); type: functional
EOL1 [30] = test: Cytotoxicity against human EOL-1 cells after 72 hrs by MTS assay; type: functional, cell-based; conditions: EOL1, 72 h
MOLM-13 [31] = test: Induction of apoptosis in human MOLM13 cells assessed as live cells at 2.5 uM after 24 hrs by Annexin-V FITC/7-AAD staining based flow cytometric method (reference value: 86.8%); type: functional

Structure (SMILES): C=C1C(=O)O[C@@H]2C[C@@H](C)/C=C\C(=O)[C@](C)(OC(C)=O)C[C@H](OC(=O)/C(C)=C\C)[C@@H]12
- Activity (EOL1 [1]): 4.73%
- Activity (MOLM-13 [2]): 0.147%
- Activity (EOL1 [3]): 32.1%
- Activity (EOL1 [4]): Active
- Activity (MOLM-13 [5]): 10.5%
- pIC50 (HT-29): 5.92
- Activity (MOLM-13 [6]): 1.28%
- Activity (MOLM-13 [7]): 0.276%
- Activity (EOL1 [8]): 0.053%
- Activity (EOL1 [9]): 96.7%
- Activity (MOLM-13 [10]): 73.6%
- Activity (EOL1 [11]): 63.8%
- Activity (MOLM-13 [12]): 0.583%
- Activity (EOL1 [13]): 2.72%
- Activity (MOLM-13 [14]): 0.349%
- Activity (EOL1 [15]): 1.36%
- Activity (EOL1 [16]): 0.031%
- Activity (MOLM-13 [17]): 25.5%
- Activity (EOL1 [18]): 1.87%
- Activity (MOLM-13 [19]): 1.9 µM
- Activity (EOL1 [20]): 1.33%
- Activity (MOLM-13 [21]): 2.77%
- Activity (EOL1 [22]): 2.5 µM
- Activity (MOLM-13 [23]): 90.8%
- inhibition [24]: Active
- Activity (MOLM-13 [25]): Active
- Activity (MOLM-13 [26]): 7.82%
- Activity (EOL1 [27]): 2.79%
- pIC50 (MOLM-13 [28]): 5.37
- Activity (EOL1 [29]): 92.9%
- pIC50 (EOL1 [30]): 5.37
- Activity (MOLM-13 [31]): 86.5%
